Published values from different studies.
Protocols differ between the studies behind these lines.
Target: Homeodomain-interacting protein kinase 2 (HIPK2, Homo sapiens, UniProt Q9H2X6)
Effect on: enzyme activity
Action: inhibitor

SMILES | method | concentration | remaining activity
CC(C)(C)c1nc2c(s1)c1nc(N)ncc1c1ccc(NS(=O)(=O)c3c(F)cccc3F)c(F)c12 | radiometric | 1 µM | 80%
O=C(O)c1ccc2c(c1)nc(Nc1ccc(F)c(Cl)c1)c1ccncc12 | radiometric | 1 µM | 1%
FC(F)c1nc2ccccc2n1-c1nc(N2CCOCC2)nc(N2CCOCC2)n1 | – | 10 µM | 63%
O=C(Nc1cnn(-c2csc(C(=O)NC3COC3)c2)c1)Nc1ccccc1Cl | – | 5 µM | 102%
COc1cc(Cl)c(C(=O)N[C@@H](CN[C@H]2CC[C@@H](N)CC2)Cc2ccc(C#N)cc2)cc1-c1ccc(CN[C@H](C)c2ccc(C)cc2)o1 | – | 1 µM | 105%
COc1cc(Nc2cnc(C#N)c(O[C@H](C)CN(C)C)n2)ncc1-c1cnn(C)c1 | radiometric | 1 µM | 89%
O=C(O)c1ccc2c(c1)nc(Nc1ccc(Cl)cc1)c1ccncc12 | radiometric | 1 µM | -1%
CC(C)(C)C(=O)c1sc(NC2CCCCC2)nc1N | – | 10 µM | 79%
Cc1ccc(C(=O)Nc2ccc(CN3CCN(C)CC3)c(C(F)(F)F)c2)cc1C#Cc1cnc2cccnn12 | – | 23.5 nM | 100%
O=C(O)c1ccc2c(c1)nc(Nc1ccccc1)c1ncncc12 | radiometric | 1 µM | 2%
O=C(Nc1cnn(-c2csc(C(=O)NC3COC3)c2)c1)Nc1c(F)cccc1Cl | – | 5 µM | 92.6%
O=C(O)c1ccc2c(c1)nc(NCCc1ccccc1)c1ncncc12 | radiometric | 1 µM | 7%
CCCOc1ccc(OC)c(F)c1C(=O)c1ccc(C(=O)N[C@@H]2CNC[C@H]2NC(=O)c2ccc3[nH]ncc3c2)cc1 | – | 10 µM | 94%
